The target in test [1] is Poly [ADP-ribose] polymerase 1 (Homo sapiens, UniProt P09874).
Test [2] has as its system A549. The test is described as follows: In vitro cytotoxicity against human lung carcinoma A549 cells. In kind it is functional, cell-based. An outline of the steps:
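A549 cells seeded 16–24 h before treatment, then exposed to compound alone for 3 or 5 days. Relative cell number read by MTT (0.2 μg/μL, 4 h, DMSO-solubilized, 540 nm) or SRB (10% TCA fix 1 h at 4 °C, 0.4% SRB 30 min, Tris-solubilized, 515 nm). Cytotoxicity taken as % OD of treated versus mock-treated culture; IC50 reported.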

Test [3] concerns A549. The test is described as follows: In vitro cytotoxicity of compound at 0.4 uM in combination with topotecan against human lung carcinoma A549 cells. In kind it is functional, cell-based. A digest of the protocol:
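A549 cells seeded 16–24 h ahead, then exposed to topotecan plus 0.4 μM PARP-1 inhibitor for 3 or 5 days. Cell number read by MTT (540 nm) or SRB (515 nm). Cytotoxicity expressed as % OD relative to mock-treated culture; topotecan IC50 reported in presence of inhibitor.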

In test [4] the test system is A549. The test is described as follows: Ratio of cytotoxicity of topotecan to cytotoxicity of compound at 0.4 uM in combination with topotecan. In kind it is functional, Homo sapiens.

Molecules are shown by their SMILES.

Sequence of Poly [ADP-ribose] polymerase 1 (P09874 whole entry): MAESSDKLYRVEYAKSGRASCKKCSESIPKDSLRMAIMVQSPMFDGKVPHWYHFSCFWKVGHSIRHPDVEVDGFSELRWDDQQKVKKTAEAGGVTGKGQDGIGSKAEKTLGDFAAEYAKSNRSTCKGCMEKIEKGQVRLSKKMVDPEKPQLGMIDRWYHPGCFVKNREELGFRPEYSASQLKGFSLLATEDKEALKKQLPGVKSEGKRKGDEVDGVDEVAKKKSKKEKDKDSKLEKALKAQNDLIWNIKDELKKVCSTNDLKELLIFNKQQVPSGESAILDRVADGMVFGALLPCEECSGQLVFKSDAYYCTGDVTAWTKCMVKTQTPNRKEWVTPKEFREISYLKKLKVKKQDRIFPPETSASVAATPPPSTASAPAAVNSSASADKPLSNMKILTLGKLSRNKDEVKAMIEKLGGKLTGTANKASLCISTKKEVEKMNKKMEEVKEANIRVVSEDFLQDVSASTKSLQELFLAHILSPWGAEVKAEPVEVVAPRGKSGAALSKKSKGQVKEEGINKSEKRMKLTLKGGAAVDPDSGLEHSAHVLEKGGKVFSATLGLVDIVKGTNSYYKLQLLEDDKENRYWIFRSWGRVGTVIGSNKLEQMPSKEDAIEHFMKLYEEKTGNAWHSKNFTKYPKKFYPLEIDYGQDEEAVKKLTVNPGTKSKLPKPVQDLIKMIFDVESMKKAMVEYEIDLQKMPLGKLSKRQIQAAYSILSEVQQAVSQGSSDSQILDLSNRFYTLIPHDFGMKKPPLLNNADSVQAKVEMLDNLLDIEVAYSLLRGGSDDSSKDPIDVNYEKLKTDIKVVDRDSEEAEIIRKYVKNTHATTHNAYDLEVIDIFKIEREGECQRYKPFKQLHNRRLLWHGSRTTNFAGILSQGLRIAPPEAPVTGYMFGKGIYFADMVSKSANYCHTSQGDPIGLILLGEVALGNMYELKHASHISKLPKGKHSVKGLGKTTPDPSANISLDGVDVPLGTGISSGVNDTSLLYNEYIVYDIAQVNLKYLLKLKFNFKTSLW

For `Cc1nc2c(O)cccc2c(=O)[nH]1`, the Ki (commonly a measure of affinity in units of concentration, obtained from inhibition or displacement) in test [1] turned out to be 52 nM.
For the compound `CN(C)Cc1cccc(-c2cc3cccc4c3n2CCNC4=O)c1`, the IC50 (as a rule, the concentration at which inhibition is half-maximal) was 11000 nM in test [2] and 15 nM in test [3]. The PF50 in test [4] is recorded as 1.6.
In test [1], `O=Cc1cn2c3c(cccc13)C(=O)NCC2` yielded a Ki of 176 nM.
Consider `Cc1c(-c2ccc(F)cc2)n2c3c(cccc13)C(=O)NCC2`, for which the IC50 worked out at 6000 nM in test [2] and 21.8 nM in test [3]. Moreover, the PF50 in test [4] is 1.1.
`Cc1cccc2c1CCNC2=O` returned a Ki in test [1] of 70 nM.
Still for that read-out and setting: next, `O=C1NCCn2c(-c3ccc(Cn4cccc4)cc3)cc3cccc1c32`: 6.8 nM; `CNCc1cccc(-c2cc3cccc4c3n2CCNC4=O)c1`: 6.9 nM.
For the compound `CN(C)Cc1ccc(-c2cc3cccc4c3n2CCNC4=O)cc1`, the IC50 was 7000 nM in test [2] and 12.6 nM in test [3]. The PF50 in test [4] stood at 1.9. This compound also returned a Ki in test [1] of 6.4 nM.
Turning to `O=C1NCCn2cc(/C=N/O)c3cccc1c32`, the IC50 in test [2] was determined as 8000 nM; in test [3], 18.5 nM. Besides, in test [4], the PF50 is 1.3.
The matching figures for `O=C1NCCn2c(-c3ccc(Cl)cc3)cc3cccc1c32`: 3000 nM, 13.3 nM and 1.8.
Turning to `NN/N=C/c1c(-c2ccc(F)cc2)n2c3c(cccc13)C(=O)NCC2`, the affinity in test [1], expressed as Ki, was 57 nM.
The same measure, in the same setting: next, `N=C(NO)C1c2cccc3c2N(CCNC3=O)C1c1ccc(F)cc1` (stereo not given): 87 nM; `O=C1NCCn2c(-c3cccc(Cn4cccc4)c3)cc3cccc1c32`: 12.5 nM.
In the case of `O=C1NCCn2c(-c3ccc(F)cc3)c(/C=N/O)c3cccc1c32`, the IC50 in test [2] was less than 800 nM; in test [3], 20 nM. In addition, the PF50 in test [4] came to 1.2.
As to `O=C1NCCn2c(-c3ccc(F)cc3)cc3cccc1c32`, the IC50 in test [2] is 8000 nM; in test [3] it was 13.3 nM. Besides, in test [4], the PF50 amounted to 1.8.

The values are drawn from ChEMBL document CHEMBL1137224, “Design, synthesis, and evaluation of 3,4-dihydro-2H-[1,4]diazepino[6,7,1-hi]indol-1-ones as inhibitors of poly(ADP-ribose) polymerase” (J Med Chem, 2004).
